Source: PubChem
IMP-1 inh: inhibitors of Pseudomonas aeruginosa IMP-1 metallo-beta-lactamase; purified IMP-1, nitrocefin hydrolysis, epi-absorbance fluorescence; inhibition, % at 5.6 µM; hit rate 0.45% among 290,000; AID 1556;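 active = inhibition above the mean plus 3 SD of all compounds in the same screening run, cut at about 4.5% in these data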;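 also: 0% = IMP-1 with DMSO and 100% = DMSO wells lacking enzyme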
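System: purified IMP-1 / Input: IMP-1 dispensed at 0.2 nM / Medium: 50 mM HEPES pH 7.1, 50 µM ZnSO4, 0.05% Brij 35 / Timing: 15 min enzyme–compound preincubation, then 25 min nitrocefin reaction, 25 °C / Technique: plate fluorescence quenching by hydrolysis product, ex 480/em 530 nm / Repeats: singlicate testing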
VIM-2 inh: blocks Pseudomonas aeruginosa VIM-2 metallo-beta-lactamase. purified VIM-2, nitrocefin hydrolysis, epi-absorbance fluorescence. inhibition, % at 5.6 µM. hit rate 0.89% among 290,000;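 active = inhibition above the mean of all tested compounds plus 3 SD, cutoff set per screening run, cut at about 7.5% in these data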;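 also: red hydrolysis product quenches plate fluorescence so inhibitors raise well fluorescence; 0% = enzyme with DMSO and 100% = DMSO without enzyme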
dFosB activator: activators of mouse delta FosB homodimer. activation, % at 25 µM. P13346. purified delta FosB, TAMRA-CDK5 oligo fluorescence polarization; percent of positive-control signal above neutral wells. hit rate 0.99% among 340,000. AID 493131;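 active = mean activation above about 17%, with every replicate also reaching it, limit read from the data, passing the limit was not always enough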
m5-HT2A agonist: mouse HTR2A agonism via beta-arrestin recruitment. P35363. CHO-K1 mHTR2A beta-arrestin complementation, luminescence; percent of 30 µM serotonin response. activation, % at 7.6 µM. hit rate 0.66% among 360,000;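 active = activation above a run cutoff, the mean activation of all tested compounds plus 3 SD, cut at about 14% in these data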;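 also: 0% = plate median of compound wells and 100% = 30 µM serotonin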
Target sequence (P35363 whole entry, looked up): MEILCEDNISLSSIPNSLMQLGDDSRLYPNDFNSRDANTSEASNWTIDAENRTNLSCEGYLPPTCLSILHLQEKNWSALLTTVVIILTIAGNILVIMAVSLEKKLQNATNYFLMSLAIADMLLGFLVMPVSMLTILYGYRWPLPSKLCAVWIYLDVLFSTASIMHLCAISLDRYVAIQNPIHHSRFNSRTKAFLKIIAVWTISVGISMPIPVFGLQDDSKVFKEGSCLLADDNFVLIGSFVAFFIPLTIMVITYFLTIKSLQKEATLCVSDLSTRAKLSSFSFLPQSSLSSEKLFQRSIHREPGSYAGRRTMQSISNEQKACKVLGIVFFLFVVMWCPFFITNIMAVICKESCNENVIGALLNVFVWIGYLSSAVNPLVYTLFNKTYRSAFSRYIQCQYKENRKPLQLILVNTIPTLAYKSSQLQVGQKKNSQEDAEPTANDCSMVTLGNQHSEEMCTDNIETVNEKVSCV
The depositor's hits bear a star; nt = no result given. Only some compounds are listed: those with a hit (about 2.5% of all), similar ones and a draw of the others.

SMILES	IMP-1 inh	VIM-2 inh	dFosB activator	m5-HT2A agonist
OC1CCCN(Cc2ccc3ccc4cccc5ccc2c3c45)C1 (stereo not drawn)	0	2	68*	-2
COn1c(=O)c(=O)n(O)c2ccccc21	-2	-2	2	-5
COC(=O)c1ccc2nc(C)cc(Nc3ccc(N(C)C)cc3)c2c1	-5	8.3*	5	-7
Cc1ccc2c(c1)cc(C(=O)N[C@@H](Cc1ccccc1)C(=O)O)n2C	-1	-2	-1	-8
O=C(NCCN1CCN(c2ccccc2)CC1)c1cccn2c(=O)c3cc(Cl)ccc3nc12	-2	8.2*	1	0
Cc1cc(C)c(C(=O)COC(=O)c2cccc(S(=O)(=O)N3CCOCC3)c2)cc1C	nt	nt	nt	3
CCCc1cc(=O)[nH]c(SCC(=O)Nc2cccc(S(=O)(=O)N3CCCCC3)c2)n1	nt	nt	-6	-5
CC(C)CC1C(=O)N(Cc2cn(CC3CCCCC3)nn2)CCS(=O)(=O)N1Cc1ccc(-c2cccc(CO)c2)cc1 (stereo not drawn)	nt	nt	nt	3
COc1cc2cc(CN(Cc3nnnn3Cc3ccco3)C3CCCCC3)c(=O)[nH]c2cc1OC	2	9.3*	-3	-1
Cc1ccc(N2C(=O)CC(N3CCN/C3=C3\CC/C(=C\c4ccccc4)C3=O)C2=O)cc1 (stereo not drawn)	-1	1	-9	8
Cc1cc(/C=N/Nc2ccc([N+](=O)[O-])cn2)c(C)n1-c1ccccc1	0	3	22*	4
O=C1CCc2cc(NS(=O)(=O)c3ccc([N+](=O)[O-])cc3)cc3c2N1CCC3	nt	nt	0	-6
Cc1cc(=O)oc2cc(OC(C)C(=O)NCCCn3ccnc3)ccc12 (stereo not drawn)	-2	5	-2	5
CCN(CC)CCCNc1nc2cc(OC)c(OC)cc2c2nc(-c3ccccc3)nn12	-4	4	181*	0
Nc1nc(-c2ccc3c(c2)OCCO3)c(CC(=O)O)s1	9.9*	2	-1	0
Cc1ccc(S(=O)(=O)N2CCCC2C(=O)NCc2ccc3c(c2)OCO3)cc1 (stereo not drawn)	-1	-1	-7	3
O=C(O)C(Cc1ccccc1)N1C(=O)c2cccc3cccc(c23)C1=O (stereo not drawn)	-3	9.4*	6	6
Cc1cccn2c(=O)c3cc(C(=O)NCCN4CCOCC4)c(=N)n(CCN4CCOCC4)c3nc12	0	11*	6	-7
CCOc1cc(/C=N/N=C(N)N)ccc1OCc1ccc(Cl)cc1	0	-1	56*	-6
c1ccc(CN2CCN(c3ncnc4nc[nH]c34)CC2)cc1	-3	-4	-1	24*
CC[n+]1c(/C=C/c2ccc(OC)c(OC)c2)ccc2ccccc21	0	2	-6	0
CCN(CC)CCCNC(=O)C(C)n1nc(C)c2sc3ccccc3c2c1=O (stereo not drawn)	-2	1	-2	1
CN(CC(=O)Nc1cccc(F)c1)C(=O)c1cc(S(=O)(=O)N2CCN(c3ccccc3)CC2)ccc1Cl	nt	nt	-8	0
CN(C)c1nc(Nc2ccc(F)cc2)nc(Oc2ccc(F)cc2)n1	-3	-2	2	-1
CCN(CC(=O)Nc1ccc2c(c1)OCCO2)C(=O)c1ccc(C(F)(F)F)cc1	nt	nt	-10	-6
SMILES	IMP-1 inh	VIM-2 inh	dFosB activator	m5-HT2A agonist
Cn1c(C(=O)NCCN2CCOCC2)cc2c(=O)n3ccccc3nc21	-1	8.3*	-5	3
O=c1[nH]c(=O)n(Cc2ccccc2)c2nc(-c3ccco3)cc(C(F)(F)F)c12	-1	-3	-4	2
CCOC(=O)c1cnc2c(cnn2C)c1NCCCN(C)C	-2	8.4*	-18	-1
c1cc2ccc3ccc(CN4CCOCC4)c4ccc(c1)c2c34	-2	0	31*	-1
Cc1ccc(S(=O)(=O)N2CCC(C(=O)OCC(=O)N3CCCC3=O)CC2)cc1C	nt	nt	-1	3
Cc1cc(=O)oc2cc(OCC(=O)NCCCn3ccnc3)ccc12	-3	12*	-10	4
COC1=C(Nc2ccccc2OC)C(=O)c2ccccc2C1=O	1	10.0*	-2	12
COC(=O)c1cc(Sc2c(Cl)cccc2Cl)ccn1	-1	4	-9	-1
COc1cc(/C=N/NC(=O)c2cc3ccccc3cc2O)ccc1OCCN1CCCCC1	4	-1	79*	-4
CCN1C(=O)c2cccc3c(S(=O)(=O)NCc4ccccc4)ccc1c23	nt	nt	-10	1
CC[n+]1ccccc1/C=C/c1ccc(N(C)C)cc1	-3	-2	-3	2
O=C(Cn1c(=O)c2cccn2c2ccccc21)NCCc1ccc(Cl)cc1	13*	3	7	-4
O=c1[nH]nc(Sc2ncnc3sccc23)n1CCc1ccccc1	-4	9.7*	-7	-2
Cc1ccc(-n2ncc(C(=O)O)c2C2CCN(C(=O)OC(C)(C)C)CC2)cc1	2	8.4*	0	2
Cc1ccc(C(=O)N/C(=C/c2ccc(N(C)C)cc2)C(=O)NCC2CCCO2)cc1 (stereo not drawn)	-2	-2	-5	7
CCn1cc(S(=O)(=O)N2CCCC2)cn1	1	0	-7	3
COc1ccc(-c2oc3cc(OC)c(O)c(OC)c3c(=O)c2OC)cc1O	-2	12*	6	-4
CCN(CC)CCCNc1nc(-c2ccccc2)nc2ccccc12	-2	-1	-10	4
Cc1cc(NS(=O)(=O)c2ccc(NC(=S)Nc3ccc(Cl)cc3C)cc2)no1	-4	-3	1	-1
CC(C)(C)C(=O)Nc1nnc(SCC(=O)NCc2ccco2)s1	-2	8.6*	-2	-1
CCCOC(=O)Nc1sc2c(c1C(N)=O)CCCC2	-3	-1	6	2
Cc1cc(Nc2cccc(C)c2C)n2nc(C)nc2n1	0	10*	7	-1
O=C(CSc1nnc(NC(=O)Cc2ccccc2)s1)NCC1CCCO1 (stereo not drawn)	-1	-1	-11	-5
C/C(=N\NC1=NCCN1)c1ccc(N)c([N+](=O)[O-])c1	-1	3	4	-1
O=S(=O)(c1ccc2c(c1)OCCO2)N1CCC(n2nnc3cc(C(F)(F)F)ccc32)CC1	6.9*	0	2	-8
Cc1cc(C)cc(Nc2cc(C)nc3nc(C)nn23)c1	-2	22*	1	0
O=C(O)C(CCCCN1C(=O)c2ccccc2C1=O)N1C(=O)c2ccccc2C1=O (stereo not drawn)	18*	5	2	-4
CCC(NS(=O)(=O)c1ccc(C)cc1)C(=O)N1CCN(c2ccccn2)CC1 (stereo not drawn)	4.5*	-2	-5	-2
COc1ccccc1C(=O)NCCC(=O)NCCCSc1ccccc1	nt	nt	-1	-2
CC[n+]1ccc(/C=C/c2ccc(N(C)C)cc2)c2ccccc21	-10	-7	47*	-14
